The list is not random: actives were taken first. Their share in the collection is about 2.8%.
Arbovirus inh = blocks arbovirus infection; inhibition, % at 10 µM; arbovirus infection cell-based antiviral screen; hit rate 0.37% among 200,000; AID 1251; in the data active means inhibition above about 30%
Mcl-1 Bim block = inhibitors of Bim-Mcl-1 interaction, human. hit rate 0.1% among 190,000. Bead-based flow cytometry, Bim peptide-Mcl-1 binding. AID 1009. Q07820. inhibition, % at 10 µM; in the data active means inhibition above about 40%;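 further: 0% = no compound tracer wells and 100% = peptide blocker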
Target sequence (Q07820 whole entry, looked up): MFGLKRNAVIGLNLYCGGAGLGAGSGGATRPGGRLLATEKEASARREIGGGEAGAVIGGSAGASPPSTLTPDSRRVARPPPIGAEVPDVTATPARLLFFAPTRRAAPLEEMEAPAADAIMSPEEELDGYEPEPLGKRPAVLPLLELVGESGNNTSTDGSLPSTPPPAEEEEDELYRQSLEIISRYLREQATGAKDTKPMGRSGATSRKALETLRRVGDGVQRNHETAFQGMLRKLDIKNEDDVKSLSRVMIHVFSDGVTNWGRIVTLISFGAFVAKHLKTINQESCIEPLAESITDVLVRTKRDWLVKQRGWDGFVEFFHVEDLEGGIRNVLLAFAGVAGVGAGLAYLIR
m-calpain inh = blocks pig calpain II enzyme activity. purified calpain II, fluorogenic peptide substrate, 30 min. inhibition, % at 16 µM. hit rate 0.37% among 220,000;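 active means inhibition above about 50%, limit read from the data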
Mcl1-Noxa inh = Mcl-1/Noxa interaction inhibition; Q07820; TR-FRET Mcl-1/Noxa peptide binding, 2 h; inhibition, % at 21.7 µM; hit rate 1.5% among 220,000; AID 1022;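 active means compounds that cut the protein-peptide binding signal by more than 50% relative to plate controls in a single-dose test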;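 further: His-tagged Mcl-1 with rhodamine Noxa BH3 peptide and terbium anti-His antibody; 0% = Mcl-1 plus Noxa peptide wells and 100% = peptide-only wells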
Biofilm kill mix = mixture kills Candida albicans biofilm cells. inhibition, % at 7.6 µM. C. albicans biofilm persisters + clotrimazole, fluorescence viability; primary screen in compound mixtures of four per well. hit rate 0.02% among 120,000;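 active means inhibition above 30.3% in the primary screen of four-compound pools, then above 30% when the compound was retested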;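 further: compounds exposed to preformed 24 h biofilms for 48 h; 0% = untreated biofilm control and 100% = clotrimazole plus chlorhexidine kill blank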
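Probe or stimulus – Clotrimazole 50 µg/mL co-treatment · System – C. albicans biofilms · Schedule – 24 h biofilm formation, then 48 h compound exposure, 37 °C · Evaluation – percent inhibition of biofilm viability · Technique – 2-h Alamar Blue fluorescence, 535/590 nm excitation/emission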
Mcl1 Bid PPI = Mcl-1/Bid interaction inhibition. Q07820. TR-FRET Mcl-1/Bid-Dy647 peptide binding, 1536-well. inhibition, % at 21.7 µM. hit rate 0.97% among 220,000. AID 1021;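 active means compounds that cut the binding signal by more than half at the single screening dose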;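 further: His-tagged Mcl-1 with europium anti-His antibody binding Bid BH3 peptide; 0% = Mcl-1 plus peptide wells and 100% = peptide-only wells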
An asterisk follows results filed as active; i = inactive; x = no result shown.

SMILES | Arbovirus inh | Mcl-1 Bim block | m-calpain inh | Mcl1-Noxa inh | Biofilm kill mix | Mcl1 Bid PPI
Cn1c(=O)n(CCc2ccccc2)c(=O)c2c1nc1n2CCCN1Cc1ccccc1 | -2 | -8 | 24 | 7 | x | -23
COc1ccc(CN2C(=O)c3cccnc3C2Nc2ccc(C)cc2)cc1 (stereo not drawn) | -6 | 0 | -43 | 20 | x | 12
Clc1ccccc1C1=Nn2c(nnc2-c2ccncc2)SC1 | 59* | 0 | 0 | 9 | x | -12
CC(C)(O)C#Cc1ccc(CN2CCN(C3CCCC3)C(CCO)C2)cc1 (stereo not drawn) | -4 | -1 | -33 | -15 | -7 | -19
O=C(C1CCCN(Cc2cccnc2)C1)N1CCCCC1 (stereo not drawn) | 4 | -5 | -17 | 1 | x | 52*
O=C(OCCN1C(=O)c2ccccc2C1=O)c1ccc(S(=O)(=O)N2CCCCCC2)cc1 | 2 | 0 | 68* | 26 | x | 14
CCOc1ccc(C2CC(=O)N(Nc3ccc([N+](=O)[O-])cc3[N+](=O)[O-])C2=O)cc1 (stereo not drawn) | x | x | 19 | 54* | 1 | 0
Fc1cccc(Cl)c1CSc1ccc(-c2cccnc2)nn1 | -10 | -3 | 64* | 17 | 14 | 10
Cc1cc(NS(=O)(=O)c2ccc(NC(=S)Nc3ccc(Cl)cc3C)cc2)no1 | x | x | -7 | 16 | 18 | -15
CCCCn1c(SCc2ccc(C(=O)OC)o2)nc2cc(S(N)(=O)=O)ccc21 | 4 | -4 | -26 | 4 | x | -31
O=C(COc1ccccc1C(=O)N/N=C\c1ccc(O)c(O)c1)N/N=C/c1ccc(O)c(O)c1 | -8 | 12 | -3 | 100* | x | -40
Nc1ccc(N2CCCCC2)cc1N1CCCCC1 | -15 | 0 | 15 | 76* | x | -15
O=C(c1ccco1)N1CCN(C(=O)c2ccccc2NS(=O)(=O)c2ccc(F)cc2)CC1 | 4 | 1 | -9 | 12 | -2 | -16
CCn1c(SCC(=O)Nc2ccc3c(c2)oc2ccccc23)nnc1-c1ccc(N)cc1 | -14 | 2 | -89 | 56* | x | 58*
COc1ccc(N/C(=C(/C(Cl)=C(Cl)Cl)[N+](=O)[O-])n2nnc3ccccc32)cc1OC | 0 | 2 | i | 36 | x | 75*
CCCCN=C1NN=C(c2cc3ccccc3o2)CS1 | -11 | -1 | 25 | 70* | 7 | -45
CN(C)c1ccc(/C=C2\SC(=O)N(CC(O)Cn3c4ccccc4c4ccccc43)C2=O)cc1 (stereo not drawn) | -5 | 6 | -15 | -2 | 7 | -8
COc1cccc(OCc2cc(/C=N/Nc3ccc(C(=O)O)cc3)ccc2OC)c1 | x | x | -12 | 67* | 27 | -34
Clc1ccc(-c2noc(CN3CCN(c4ccccc4)CC3)n2)cc1 | 7 | -3 | -36 | -13 | x | -17
CNC(=O)N(O)C1N(c2ccccc2)C(=S)SC1(C)C (stereo not drawn) | 4 | 0 | -2 | 8 | 14 | -19
O=C(O)c1ccc(N/N=C/c2ccc(-c3cccc(Cl)c3)o2)cc1 | x | x | 16 | 40 | 22 | -23
O=C(CNC(=O)c1ccccc1F)OC(C(=O)Nc1cc(C(F)(F)F)ccc1Cl)c1ccccc1 (stereo not drawn) | 5 | 0 | 61* | -2 | x | -2
COc1ccc(C2=NOC(CNC(=S)N3CCOCC3)C2)cc1 (stereo not drawn) | x | x | 8 | 23 | 10 | -5
Cc1nn(-c2ccccc2)c2sc(-c3n[nH]c(=S)o3)cc12 | -15 | 5 | i | 67* | x | -16
CCCCC(=O)NC(=S)Nc1nnn(CCC)n1 | -2 | -1 | -5 | -4 | 2 | -23
SMILES | Arbovirus inh | Mcl-1 Bim block | m-calpain inh | Mcl1-Noxa inh | Biofilm kill mix | Mcl1 Bid PPI
Cc1ccnc(NC(=O)CCC(=O)N(CC(=O)NC(C)(C)C)c2ccc(F)c(Cl)c2)c1 | -4 | -2 | -20 | 3 | 23 | -15
COc1ccc(-c2csc(Nc3ccc(S(N)(=O)=O)cc3)n2)cc1 | 12 | 1 | 25 | 53* | x | -5
O=S1(=O)CCN2N=C(C34CC5CC(CC(C5)C3)C4)SC2=N1 | -12 | 0 | -4 | 0 | 5 | 0
Cn1nc(-c2ccccc2)cc1NC(=O)c1cccs1 | x | x | 3 | -2 | 21 | -10
O=c1cc(O)c2ccc(O)cc2o1 | 3 | -7 | -16 | -15 | 1 | -17
CN(C)S(=O)(=O)N1CCN(c2ccccc2)CC1 | 3 | -5 | -5 | 15 | x | -29
Fc1cc(F)c2nc(Nc3nc4cc5c(cc4s3)OCO5)sc2c1 | -24 | 4 | -77 | 99* | 5 | 91*
C=CCC1(/C=N/O)CCOC(C)(C)C1 (stereo not drawn) | x | x | -8 | -24 | 9 | 98*
CCOc1ccc(NC(=O)C(C)NS(=O)(=O)c2ccc(NC(C)=O)cc2)cc1 (stereo not drawn) | 6 | -1 | -26 | 14 | 14 | -17
CCOc1ccccc1NC(=O)CN(c1ccc(OC)cc1OC)S(=O)(=O)c1ccccc1[N+](=O)[O-] | -6 | -2 | -35 | 9 | -5 | -1
S=c1[nH]nc(-c2ccc3ccccc3n2)n1-c1ccc2ncccc2c1 | -1 | -1 | -21 | 70* | 14 | -130
O=C(COC(=O)c1cccc(S(=O)(=O)N2CCCC2)c1)NCc1ccccc1 | -2 | 1 | 8 | 10 | 10 | -31
COC(=O)c1[nH]c2ccc(C)cc2c1NC(=O)c1ccccc1[N+](=O)[O-] | 6 | -3 | -15 | 17 | 5 | -13
Cc1cccc(Cn2nc(C)cc2NC(=O)CCCn2ccc([N+](=O)[O-])n2)c1 | 3 | -2 | -42 | 9 | 15 | -10
COc1ccccc1N1CCN(C2CCN(C(=O)c3cccs3)CC2)CC1 | 4 | 1 | -12 | 8 | x | 58*
O=Cc1ccnc(-c2ccc(OC(=O)c3ccco3)cc2)n1 | -2 | 0 | -18 | 1 | -1 | -8
O=C(CSc1ccsc1[N+](=O)[O-])N1CCN(c2ccc(Cl)cc2)CC1 | -5 | -4 | -45 | 95* | 16 | -1
CN(C)C(=O)C(=O)c1cccn1-c1cccc(Cl)c1C#N | 1 | 13 | 24 | 6 | 16 | 14
O=C(Nc1ccccc1)n1ccc(-c2ccc(-n3ccnc3)cc2)n1 | 1 | 0 | -13 | -7 | 5 | -31
O=C(Nc1cc(Sc2nc3ccccc3s2)cc([N+](=O)[O-])c1)c1cccc(F)c1F | 12 | 0 | 41 | 7 | 25 | 4
NCC(c1ccccc1)c1c[nH]c2ccccc12 (stereo not drawn) | -12 | 47* | 3 | 7 | 8 | -34
O=C1C(Cc2ccccc2O)NC(=S)N1c1ccccc1 (stereo not drawn) | x | x | -12 | 17 | 13 | -19

From PubChem
